Rows were chosen to be rich in hits. Some 2% of all compounds tested hit in one or more screens of this group.
Rpn11 block = Rpn11 (PSMD14) deubiquitinase inhibitors, primary screen, biochemical, fluorescence polarization, uHTS | 26S proteasome non-ATPase regulatory subunit 14 (Homo sapiens), O00487 | human 26S proteasome, Ub4-pepOG fluorescence polarization; 20S core pre-blocked with epoxomicin | inhibition, % at 20 µM | 360,000 compounds, 0.59% hits | AID 588493, 2011;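 active = inhibition at 20 µM, scaled to each plate's controls, above about 33%, limit read from the data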
TPT1 inh = Candida albicans TPT1 enzyme inhibitors, primary screen, biochemical, fluorescence polarization; tRNA 2'-phosphotransferase TPT1 (Candida albicans SC5314); recombinant caTPT1, FP RNA substrate dephosphorylation; inhibition, % at 5 µM; 300,000 compounds, 0.81% hits; AID 1962, 2009;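 active = inhibition above the mean of all tested compounds plus 3 SD, set per screening campaign, cut at about 24% in these data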
ATG4B inhibitor = ATG4B protease inhibitors, primary screen, biochemical, fluorescence, uHTS. Cysteine protease ATG4B (Homo sapiens), Q9Y4P1. ATG4B cleavage of LC3-PLA2, NBD-HPC fluorescence, 1 h. inhibition, % at 8.33 µM. 340,000 compounds, 0.51% hits; in the data active = inhibition above about 40%
HNF4A DNA FP = change in binding of human HNF4A to DNA, primary screen, biochemical, fluorescence polarization, FITC-DNA | AID 1224865, 2016 | 1 h | Hepatocyte nuclear factor 4-alpha (Homo sapiens), P41235 | 360,000 compounds, 0.3% hits | activity change, % at 10 µM; in the data active = activity change above about 30%, passing the limit was not always enough
Target sequence (P41235 whole entry, looked up): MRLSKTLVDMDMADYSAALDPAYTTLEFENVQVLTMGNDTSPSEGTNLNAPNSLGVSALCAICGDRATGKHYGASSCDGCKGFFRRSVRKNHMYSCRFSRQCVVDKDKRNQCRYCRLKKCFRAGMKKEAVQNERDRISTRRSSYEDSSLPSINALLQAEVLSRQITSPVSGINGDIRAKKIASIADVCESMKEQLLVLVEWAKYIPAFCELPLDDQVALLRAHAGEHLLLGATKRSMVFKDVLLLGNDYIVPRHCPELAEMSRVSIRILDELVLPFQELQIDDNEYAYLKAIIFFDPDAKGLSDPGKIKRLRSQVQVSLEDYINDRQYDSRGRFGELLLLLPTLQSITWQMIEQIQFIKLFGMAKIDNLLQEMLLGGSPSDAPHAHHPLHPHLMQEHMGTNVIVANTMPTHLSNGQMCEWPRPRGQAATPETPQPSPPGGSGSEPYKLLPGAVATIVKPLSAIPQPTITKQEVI
SENP1 inh = human SENP1 catalytic domain inhibitors, primary screen, biochemical, FRET, uHTS | Sentrin-specific protease 1 (Homo sapiens), Q9P0U3 | recombinant SENP1 catalytic domain, CyPet-SUMO1-YPet FRET cleavage | inhibition, % at 10 µM | 360,000 compounds, 0.21% hits;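 active = inhibition at least 30% at 10 µM, raw YFP signal under a set limit, fluorescence ratio 0.5 to 1.5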
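Assay system: hSENP1 catalytic domain, recombinant. Amount: SENP1 enzyme, 20 pM final. Schedule: 50 min reaction, RT, dark. Technique: FRET, CFP and YFP emission. Control set: no-enzyme wells low, DMSO-plus-enzyme wells high control.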
CSN inh = inhibitors of CSN-mediated cullin deneddylation, primary screen, biochemical, fluorescence polarization, uHTS; COP9 signalosome complex subunit 5 (Homo sapiens), Q92905; Purified CSN, SCF-Nedd8-OG deneddylation; inhibition, % at 12.5 µM; 360,000 compounds, 0.38% hits;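 active = pattern-corrected inhibition above about 35%, with an unprinted fluorescence ratio check between 0.5 and 1.5, limit read from the data, passing the limit was not always enough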
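assay system = purified human Csn5 enzyme expressed in HEK293T cells | amount = 0.24 nM enzyme | buffer or medium = Tris/NaCl/DTT buffer, pH 7.5 | reagent = 10 nM SCFSkp2-Nedd8OG | compound = one concentration, 12.5 µM, 0.25% DMSO | times = 90 min reaction at room temperature | signal = FP | read-out basis = % inhibition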
TPT1 inh confirm = Candida albicans TPT1 inhibitors, confirmation, biochemical, fluorescence polarization, triplicate. shares compounds with TPT1 inh. recombinant caTPT1, RNase T1 coupled. inhibition, % at 5 µM. 2,400 compounds, 74% hits. AID 2149, 2009;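 active = inhibition above the primary screen limit, the mean inhibition of all tested compounds plus 3 SD, cut at about 25% in these data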
RNase T1 inh = RNase T1 inhibitors, counter-screen for TPT1 inhibitor project, biochemical, fluorescence polarization; 2,400 compounds, 83% hits; RNase T1 cleavage, 1536-well; shares compounds with TPT1 inh; inhibition, % at 5 µM;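 active = inhibition above the solvent-only control well mean plus 3 SD, limit set per screening run, cut at about 23% in these data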;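 note: inhibitors block cleavage so intact labeled substrate keeps polarization high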
Target sequence (P00651 whole entry, looked up): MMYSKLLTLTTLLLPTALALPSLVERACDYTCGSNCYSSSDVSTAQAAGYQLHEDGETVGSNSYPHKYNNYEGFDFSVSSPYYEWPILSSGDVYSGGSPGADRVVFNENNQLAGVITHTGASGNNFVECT
A number is an active result; n = inactive; x = not tested or not shown; ! = a repeat was not active.

SMILES	Rpn11 block	TPT1 inh	ATG4B inhibitor	HNF4A DNA FP	SENP1 inh	CSN inh	TPT1 inh confirm	RNase T1 inh
COC(=O)C1=C(c2ccc(C(C)=O)cc2)C[C@@H]2CC[C@H]1N2C(=O)NCc1ccc(C(F)(F)F)cc1	n	x	n	n	n	n	x	x
CCCCN=Cc1c(O)n(-c2c(C)cc(C)cc2C)c(=O)[nH]c1=O	n	33	n	n	n	n	34	45
O=c1[nH]c(=O)n(Cc2ccco2)c(O)c1/C=N/N1CCCCC1	n	24	n	n	n	n	29	40
COc1cc(OC)c(OC)cc1/C=C1\C(=O)NC(=O)N(Cc2ccccc2)C1=O	n	n	n	n	n	n	x	x
Cc1ccc(N2C(=O)NC(=O)/C(=C\c3ccsc3)C2=O)cc1C	x	28	x	x	x	x	52	66
O=C1CC(=O)N(c2ccc(Cl)cc2Cl)C(=O)N1	n	37	n	n	n	n	n	25
CC(=O)O[C@@H]1CC[C@]2(C)C3CC[C@]4(C)C(=O)[C@H](O)CC4C3[C@@H](OC(C)=O)C[C@H]2C1 (some centres not stated)	n	x	n	n	n	n	x	x
O=c1c2ccccc2nc(-c2cccs2)n1-c1ccccc1	n	n	n	n	n	n	x	x
CCN1C(=O)C(=C2C=C(C)N(Cc3ccco3)C(C)=C2)C(=O)N(CC)C1=S	n	n	n	n	n	n	x	x
CCC(c1ccc(C)cc1)N1C(=O)C2C3CCC(O3)C2C1=O (configuration not stated)	n	x	n	n	n	n	x	x
CNC(=O)Oc1cccc2c1OC(C)(C)O2	n	x	n	n	n	n	x	x
COc1ccc(Cn2c(O)c(C=NCCCn3ccnc3)c(=O)[nH]c2=O)cc1	n	n	n	n	n	n	x	x
CC(C)(C)[C@]1(O)C[C@@H]2OC(=O)C[C@@]23C(=O)O[C@@H]2OC(=O)[C@@H](O)C213 (some centres not stated)	n	x	n	n	n	n	x	x
CCCCn1c(N)c(C(=O)OCCOC)c2nc3ccccc3nc21	n	n	n	n	n	n	x	x
Oc1ccc2c3c1O[C@H]1[C@@H](O)CC[C@@]4(O)[C@@H](C2)N(CC2CCC2)CC[C@]314	n	n	n	n	33!	n	x	x
Cc1ccc(N2C(=O)NC(=O)/C(=C\c3ccc([N+](=O)[O-])o3)C2=O)cc1	x	29	x	x	x	x	50	n
Cc1ccccc1N1C(=O)CC(=O)N(c2ccccc2C)C1=O	n	31	n	n	n	n	n	22
O=C1NC(=O)N(c2ccc3c(c2)OCO3)C(=O)/C1=C\c1ccsc1	n	n	n	n	n	n	x	x
O=C1CC(=O)N(c2cccc(Br)c2)C(=O)N1	n	n	n	n	n	n	x	x
CC(C)OC(=O)c1c(N)n(CC2CCCO2)c2nc3ccccc3nc12 (configuration not stated)	n	n	n	n	n	n	x	x
CCOc1ccccc1N1C(=O)CC(=O)NC1=O	n	n	n	n	n	n	x	x
COc1cc(OC)c(OC)cc1/C=C1/C(=O)NC(=O)N(Cc2ccccc2)C1=O	n	26	n	n	n	n	30	41
CCSC(=O)N1CCCCCC1	n	x	n	n	n	n	x	x
Cc1ccc(N2C(=O)NC(=O)/C(=C\c3cc(C)n(-c4sc5c(c4C#N)CCCC5)c3C)C2=O)cc1	n	26	n	n	n	n	36	50
Cc1ccnc(NC(=O)CCCc2ccc(N(CCCl)CCCl)cc2)n1	n	x	n	n	n	84	x	x
SMILES	Rpn11 block	TPT1 inh	ATG4B inhibitor	HNF4A DNA FP	SENP1 inh	CSN inh	TPT1 inh confirm	RNase T1 inh
COCCCNC(=O)Cn1cc(/C=C2\C(=O)NC(=O)N(c3ccccc3F)C2=O)c2ccccc21	n	n	n	57	n	n	x	x
O=C1NC(=O)N(c2ccccc2F)C(=O)/C1=C/c1ccc(Sc2nc3ccccc3[nH]2)o1	83	n	n	n	n	n	x	x
O=C1NC(=S)N(c2ccc(Br)cc2)C(=O)/C1=C/N1CCN(C(=O)c2ccco2)CC1	x	86	n	49	n	57	37	52
C(#CCN1CCCC1)CN1CCCC1	n	x	n	n	n	n	x	x
CCC1CN1P1(=O)OCC(C)([N+](=O)[O-])CO1 (configuration not stated)	n	x	n	n	n	n	x	x
COc1cccc(-n2c(/C=C/c3ccccn3)nc3ccccc3c2=O)c1	n	x	n	n	n	n	x	x
C[C@](N)(CCP(=O)(O)O)C(=O)O	n	n	n	n	n	n	x	x
CCOCC1(CCc2ccccc2)C(=O)NC(=S)NC1=O	n	x	n	n	n	n	x	x
CCN1/C(=C\C=C\C2=[N+](CC)c3ccccc3C2(C)C)C(C)(C)c2ccccc21	x	n	n	n	64	n	x	x
COc1ccc(-n2c(O)c(/C=C/C=Nc3ccccc3)c(=O)[nH]c2=O)cc1	x	178	n	n	n	n	196	177
O=C(O)C1CC2(Cl)C(Cl)=C(Cl)C1(Cl)C2(Cl)Cl (configuration not stated)	n	x	n	n	n	n	x	x
Cn1c(O)c(/C=N/c2ncccn2)c(=O)n(C)c1=O	n	n	n	n	n	n	x	x
CN1C(=O)N(C)C(=O)C2(Cc3cc(NC(=O)c4ccc(F)cc4)ccc3N3CCCC32)C1=O (configuration not stated)	n	30	n	n	n	n	n	37
O=S(=O)(c1cc(Cl)cc(Cl)c1)N1Cc2cc(-c3ccccc3)ccc2-n2nncc2C1	n	x	x	n	n	n	x	x
Cc1ccccc1N1C(=O)NC(=O)/C(=C\c2ccc3c(c2)CCCN3Cc2ccccc2)C1=O	x	61	n	n	n	n	154	145
Cc1ccc(S(=O)(=O)N2Cc3cc(-c4ccccc4)ccc3-n3nncc3C2)cc1	n	x	x	48	n	n	x	x
COc1cc(/C=C2/C(=O)NC(=O)N(c3ccccc3)C2=O)ccc1O	n	n	n	n	n	n	x	x

Screening data (PubChem BioAssay)
